2 molecules from ChEMBL document CHEMBL3576798, “Depsipeptide companeramides from a Panamanian marine cyanobacterium associated with the coibamide producer” (J Nat Prod, 2015) can be followed below.

Assay [1] has as its system Plasmodium falciparum. Description: Antiplasmodial activity against chloroquine-resistant Plasmodium falciparum 7G8 in human erythrocyte after 72 hrs by SYBR Green I assay. It counts as functional, organism-based. Particulars: 7G8, 72 h. The gist of the method:
(§1)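 Asynchronous parasites grown in human erythrocytes at 2% hematocrit in RPMI 1640 with 0.5% Albumax, 45 μg/L hypoxanthine, 50 μg/L gentamicin. Samples (10 mM stock in sterile water) serially diluted in medium, quadruplicate wells at 0.2% parasitemia, 2% hematocrit; 72 h at 37 °C. Lysis buffer with SYBR Green I added, 1 h rt dark, fluorescence ex 497/em 520 nm; IC50 by nonlinear regression of logistic dose–response curves.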

Assay [2] relates to Plasmodium falciparum. Description: Antiplasmodial activity against chloroquine-sensitive Plasmodium falciparum D6 in human erythrocyte after 72 hrs by SYBR Green I assay. It counts as functional, organism-based. Particulars: D6, 72 h. In a few lines: as §1
Assay [3] has as its system Plasmodium falciparum. Nature of the assay: Antiplasmodial activity against chloroquine-resistant Plasmodium falciparum Dd2 in human erythrocyte after 72 hrs by SYBR Green I assay. The assay is classed as functional, organism-based. To be noted: Dd2, 72 h. In a few lines: as §1
The subject of assay [4] is NCI-H460. Description: Cytotoxicity against human NCI-H460 cells at 1 uM after 24 hrs by MTT assay. It counts as functional, cell-based. The gist of the method: (§2)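 MTT viability assay; cells seeded at 3000 per well the day before treatment, kept under standard growth conditions. Compounds dissolved in 100% DMSO (stored −20 °C), final DMSO at most 0.1%. Viability relative to vehicle-treated cells set as 100%; coibamide A (30 nM) as control cancer cell toxin.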

In assay [5] the test system is SK-OV-3. Description: Cytotoxicity against human SKOV3 cells at 1 uM after 24 hrs by MTT assay. The assay is classed as functional, cell-based. In a few lines: as §2
(In general: Formazan colour is commonly taken as a measure of viable cells.)

In assay [6] the test system is MDA-MB-231. Nature of the assay: Cytotoxicity against human MDA-MB-231 cells at 1 uM after 24 hrs by MTT assay. It counts as functional, cell-based. In a few lines: as §2
The test system of assay [7] is SF-295. Description: Cytotoxicity against human SF295 cells at 1 uM after 24 hrs by MTT assay. The assay is classed as functional, cell-based. The gist of the method: as §2

Activity calls are given as the source filed them. The rule behind the calls is not given here.

Turning to `C#CCCC[C@H]1NC(=O)[C@H](C(C)C)N(C)C(=O)[C@H](C(C)C)NC(=O)[C@@H](C)N(C)C(=O)[C@@H]2CCCN2C(=O)[C@H]([C@H](C)CC)NC(=O)[C@H](C(C)C)N(C)C(=O)[C@H](C(C)C)NC(=O)[C@H](C)N(C)C(=O)[C@H](C(C)C)OC(=O)[C@H]1C`, the results for the concentration for half-maximal inhibition (IC50) in assay [1], in assay [2] and in assay [3] were 700 nM, 220 nM and 230 nM, respectively.

With `C#CCCC[C@H]1NC(=O)[C@H](C(C)C)N(C)C(=O)[C@H](C)NC(=O)[C@H](CC(C)C)N(C)C(=O)[C@@H]2CCCN2C(=O)[C@H]([C@H](C)CC)NC(=O)[C@H](C(C)C)N(C)C(=O)[C@H]([C@H](C)CC)NC(=O)[C@@H](C)N(C)C(=O)[C@H](C(C)C)OC(=O)[C@H]1C`, the figures for the concentration for half-maximal inhibition (IC50) in assay [1], in assay [2] and in assay [3] were 1100 nM, 570 nM and 1000 nM, respectively. Also, the outcome in assay [4], in assay [5], in assay [6] and in assay [7] was inactive.
